Results: publication PMC10973196 (Saudi Pharmaceutical Journal : SPJ, 2024)
≈ marks a conversion by molar mass, not a printed value.

Columns and labels:
Cell viability = type: cell-based; conditions: human, normal HUVEC cells
How it was run: (§1)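 Cells were seeded in 96-well plates, grown for 24 h, then exposed to test compounds at various concentrations for 48 h. MTT solution (5 mg/mL) was added for 2–4 h at 37 °C, and formazan absorbance was read at 570 nm. Viability was expressed as treated/untreated absorbance ×100, and IC50 was fitted from viability dose-response curves.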

lung cancer cell (A549) = assay: Cell viability; type: cell-based; conditions: Homo sapiens, A549, 48 h, read-out: IC50, cytotoxic activity
How it was run: as §1

[1] = molecular target: SARS-CoV-2 main protease (Mpro) (Severe acute respiratory syndrome coronavirus 2, UniProt P0DTD1); assay: biochemical

Compound | IC50 at 48 h (Cell viability) [µg/mL] | IC50 (lung cancer cell (A549)) [µg/mL] | IC50 [1] [µM]
O=c1cc(-c2ccc(O)cc2)oc2cc(O)c([C@@H]3O[C@H](CO)[C@@H](O)[C@H](O)[C@H]3O)c(O)c12 [Compound 14, apigenin-6-C-β-D-glucoside (isovitexin)] | > 100 | > 100 | 21.7
COc1cccc2c1C(=O)c1c(O)c3c(c(O)c1C2=O)C[C@@](O)(C(=O)CO)C[C@@H]3O[C@H]1C[C@H](N)[C@H](O)[C@H](C)O1 [Doxorubicin, reference compound] | 2.5 ± 0.1 (≈ 4.6 µM) | 1.45 ± 0.05 (≈ 2.67 µM) | 
C[C@@H]1O[C@@H](Oc2cc3c(=O)oc4c(O)c(O)cc5c(=O)oc(c2O)c3c45)[C@H](O)[C@H](O)[C@H]1O [Compound 10, ellagic acid-2-O-α-L-rhamnopyranoside (eschweilenol C)] | > 100 | > 100 | 22.3
